Compound activity (PubChem)
AI-2 QS modul = Vibrio harveyi AI-2 quorum sensing modulation | AID 2094 | actives 0.4% (n = 300,000) | Vibrio harveyi JMH597 AI-2 luminescence/OD600 ratio, 9 h; active compounds read low; strain lacks LuxN and CqsS sensors; 0 = neutral-control median | activity change, % at 7.5 µM; in the data active means activity change below about -75%, passing the limit was not always enough; inconclusive means no clear call, values can overlap the other calls;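 further: luminescence divided by OD600 gain over 9 h not by final OD600 alone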
A1 inh = inhibitors of the anti-apoptotic protein A1, read as caspase activation; MEF A1-2A-BIM cells, Caspase-Glo 3/7 luminescence, 3 h; percent of clofoctol response, vehicle zero; caspase activation, % (no concentration beside the values); actives 0.066% (n = 330,000); AID 2462;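 active means over half of replicate activation scores above 10%, or exactly half above 10 with the replicate mean above 10; inconclusive means replicate mean below 10 yet half the replicates above 10; inactive means over half of replicates below 10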
LANA-H2A inh = blocks KSHV LANA binding to histone H2A/H2B; actives 0.6% (n = 320,000); inhibition, % (test concentration not listed); AID 2629; cell-free LANA-H2A/H2B peptide, fluorescence polarization; in the data active means inhibition mostly above about 10%, no sharp cut-off; inactive means mostly below about 6.7%
ATG4B inh = blocks human ATG4B protease cleavage of LC3 substrate; Q9Y4P1; ATG4B cleavage of LC3-PLA2, NBD-HPC fluorescence, 1 h; inhibition, % at 8.33 µM; actives 0.51% (n = 340,000); AID 504462; in the data active means inhibition above about 40%
Target sequence (Q9Y4P1 whole entry, looked up): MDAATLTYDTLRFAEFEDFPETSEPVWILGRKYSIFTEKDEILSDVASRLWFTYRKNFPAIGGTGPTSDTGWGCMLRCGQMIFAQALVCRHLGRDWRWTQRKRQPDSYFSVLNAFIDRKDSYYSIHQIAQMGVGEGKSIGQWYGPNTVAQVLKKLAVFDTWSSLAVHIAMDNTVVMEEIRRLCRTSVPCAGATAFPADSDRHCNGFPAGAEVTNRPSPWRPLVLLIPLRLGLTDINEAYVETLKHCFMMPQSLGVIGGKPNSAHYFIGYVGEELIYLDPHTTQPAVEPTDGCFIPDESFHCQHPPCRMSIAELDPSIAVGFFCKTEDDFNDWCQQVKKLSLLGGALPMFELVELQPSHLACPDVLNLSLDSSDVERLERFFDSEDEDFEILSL
HKDC1 inh = blocks human hexokinase HKDC1 activity; actives 0.16% (n = 340,000); Q2TB90; inhibition, % at 20 µM; AID 493160; recombinant HKDC1, G6PDH/diaphorase resazurin coupled fluorescence;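 active means inhibition above about 35% when tested at 20 µM, limit read from the data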
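Test system: Recombinant HKDC1 (HK5) hexokinase enzyme, produced in-house | Input: HKDC1 at 5 µg/mL | Buffer or medium: Tris pH 8.0 buffer with MgCl2, Tween-20, BSA, BME | Schedule: 90 min reaction incubation at room temperature, dark | Technique: Resazurin-to-resorufin fluorescence via G6PDH and diaphorase coupling, 525/613 nm | Controls: DMSO wells with and without enzyme mix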
HDAC3 inh = inhibitors of human histone deacetylase 3; O15379; recombinant HDAC3, fluorogenic peptide/trypsin coupled, fluorescence; inhibition, % at 8.3 µM; actives 0.15% (n = 320,000); AID 2718; in the data active means inhibition above about 26%, passing the limit was not always enough; inconclusive means no clear call, values can overlap the other calls
HKDC1 act conf = HKDC1 (human) activation, single-dose confirmed | shares compounds with HKDC1 inh | recombinant HKDC1, G6PDH/diaphorase resazurin fluorescence; active compounds read low | inhibition, % at 20 µM | actives 14% (n = 740) | AID 504708;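 active means inhibition at or below a set negative limit, negative inhibition meaning the enzyme was activated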
Numbers stand for hits; i = inactive; ? = inconclusive; nt = no result shown; ! = repeats disagree. Shown are actives, neighbours in structure and some others; about 1.8% of the full set was active somewhere.

SMILES | AI-2 QS modul | A1 inh | LANA-H2A inh | ATG4B inh | HKDC1 inh | HDAC3 inh | HKDC1 act conf
Cc1ccc(-n2c3nc(=O)[nH]c(=O)c-3cc3cc([N+](=O)[O-])ccc32)cc1C | i | i | i | i | 61 | i | i
CC(=O)C1=C(c2cccc([N+](=O)[O-])c2)N(C(C)=O)n2c(C)nnc2S1 | i | i | i | i | i | i | -387
COCCCNC(=O)/C(C#N)=C/c1cc(C)[nH]c1C | i | i | i | i | i | i | nt
CCCS(=O)(=O)c1ccc(COC(=O)c2ccc(NC(C)=O)cc2)cc1 | i | i | i | i | i | i | nt
O=C(Cn1cc(C(F)(F)F)ccc1=O)N/N=C/c1ccc(Cl)cc1 | i | i | i | i | i | i | nt
Cc1ccc(S(=O)(=O)Nc2c(O)ccc3ccccc23)cc1 | i | i | i | i | 38 | i | i
Cc1nonc1C(=O)N/N=C/c1ccc(O)cc1O | -88 | i | i | i | i | i | -34
COc1ccc(C(=O)NCC(=O)OCC(=O)NCc2ccco2)cc1 | nt | i | i | i | i | i | nt
O=C(COC(=O)c1n[nH]c2ccccc12)Nc1ccccc1 | i | i | i | i | i | i | nt
CC(NC1=CC(=O)c2cccnc2C1=O)C(O)c1ccccc1 (stereo not given) | nt | nt | nt | i | 46 | nt | i
Oc1cc(-c2ccccc2)c2ccccc2c1 | i | i | i | i | i | i | i
COc1ccc(OC)c2[nH]c(=O)c(CCNC(=O)c3ccc(S(=O)(=O)N4CCCC4)cc3)cc12 | i | i | i | i | i | i | i
Nc1nc(-c2cccc(Br)c2)cs1 | i | i | i | i | i | i | -41
Cc1cc(C(=O)N2CCC(C(N)=O)CC2)c(C)o1 | nt | i | i | i | i | i | nt
Cn1ncc2c(NNC(=O)c3ccccc3Cl)ncnc21 | i | i | i | i | i | i | nt
O=C(On1c(-c2ccccc2)nc2ccccc2c1=O)c1ccco1 | i | i | i | i | i | i | nt
CC1COCC(C)N1C1=C(Cl)C(=O)c2ccccc2C1=O (stereo not given) | nt | nt | nt | i | 38 | nt | i
O=C(O)/C=C/C(=O)Nc1ccc(Cl)c(C(=O)O)c1 | i | i | i | i | i | i | nt
CCO/C([O-])=N/c1sn[n+](C)c1C | i | i | i | i | i | i | nt
O=C1/C(=C\c2ccc(-c3ccccc3[N+](=O)[O-])o2)C(c2ccccc2)=NN1c1ccccc1 | i | i | i | i | 42 | i | i
COc1ccc(NC(=O)c2ccccc2Oc2ccccc2)cc1 | i | i | i | i | i | i | nt
c1ccc(COc2ncnc3c2ncn3CCCN2CCN(c3ccccn3)CC2)cc1 | nt | nt | nt | i | i | nt | nt
COc1ccc(CC(=O)O/N=C(\N)c2ccccn2)cc1OC | i | i | i | i | i | i | nt
CC(=O)c1ccc(NC(=O)CCCCCn2nnc3ccccc3c2=O)cc1 | i | i | i | i | i | i | nt
COc1ccc(C(=O)NCCCn2ccnc2)cc1[N+](=O)[O-] | i | i | i | i | i | i | nt
SMILES | AI-2 QS modul | A1 inh | LANA-H2A inh | ATG4B inh | HKDC1 inh | HDAC3 inh | HKDC1 act conf
Cc1cc(S(=O)(=O)N2CCCOC2CNC(=O)C(=O)NCc2ccco2)ccc1F (stereo not given) | i | i | i | i | i | i | nt
Cc1cccc(/C=C/C(=O)c2ccc([N+](=O)[O-])o2)c1 | i | i | i | i | 50 | i | i
Cc1ccc(C)c(S(=O)(=O)Nc2cc(SCC(=O)O)c(O)c3ccccc23)c1 | nt | i | i | i | 63 | i | i
CC(NS(=O)(=O)c1ccc(Cl)cc1)C(=O)OCC(=O)Nc1ccc(N(C)C)cc1 (stereo not given) | nt | nt | nt | i | i | nt | nt
CCc1ccc(S(=O)(=O)Nc2ccc(O)c3ccccc23)cc1 | i | i | i | i | 44 | i | i
COC(=O)CCC(=O)OC1(C)C(=O)C2=CN(c3ccccc3)C(c3ccc(OC)cc3)=CC2=C(Br)C1=O (stereo not given) | i | i | i | i | 38 | i | i
O=S(=O)(Nc1ccc(O)c2ccccc12)c1ccc(F)cc1 | i | i | i | i | 43 | i | i
CCC(C)(C)NC(=O)C(c1cccc(OC)c1OC)N(CCC(C)C)C(=O)CCC(=O)Nc1cc(C)on1 (stereo not given) | i | i | i | i | i | i | nt
CCOc1ccc(S(=O)(=O)Nc2cc(SCC(=O)O)c(O)c3ccccc23)cc1 | i | i | i | i | 60 | i | i
COc1cc2c(cc1OC)C1CCN3C(=O)CCC3N1CC2 (stereo not given) | nt | nt | nt | i | i | nt | nt
C[c-]1[c-](C)[c-](C)[c-](C)[c-]1C.[Fe].c1cc2nccc(N3CCCC3)[c-]2c1 (stereo not given) | i | i | i | i | 49! | 29! | i
Cc1cc(C)n2cc(CSc3nnnn3-c3ccccc3)nc2n1 | i | i | i | i | i | i | nt
NC(=O)Cn1nnc(-c2ccc(C(F)(F)F)cc2)n1 | i | i | i | i | i | i | nt
O=C(N/N=C/c1ccc(O)cc1O)/C(=C/c1ccccc1)CCO | i | i | i | i | i | i | i
CCc1cccc2c(-c3csc(=NC)n3C)c[nH]c12 | i | i | i | i | i | i | nt
OCCC1CN(Cc2ccc3cccc(F)c3n2)CCN1Cc1ccccc1 (stereo not given) | i | i | i | i | i | i | nt
CN1CCN(S(=O)(=O)c2cccc(C(=O)Oc3ccccc3Cl)c2)CC1 | i | i | i | i | i | i | nt
CCN=C1NN=C(c2ccc(C)cc2)CS1 | i | i | i | i | i | i | -52
Cc1sc2ncnc(N/N=C/c3cccc(O)c3)c2c1C | i | i | i | i | i | i | nt
CCN(CC)c1ccc2c(c1)oc(=O)c1c(Cl)cc(=O)oc12 | i | ? | i | i | 49 | i | i
Nn1cnnc1N/N=C/c1cc(Br)cc(Br)c1O | i | i | i | i | i | i | -32
COC1OC2COC(c3ccccc3)OC2C(O)C1NC(=O)c1ccccc1 (stereo not given) | nt | nt | nt | i | i | nt | nt
CCOc1ccc2c(ccc(/C=C/c3cc(C)c4cccnc4c3O)[n+]2C)c1 | nt | nt | nt | i | 46 | nt | i
COc1ccc(/C=C/C(=O)c2ccc([N+](=O)[O-])o2)cc1 | i | i | i | i | i | i | nt
Oc1ccccc1Oc1ncc(Br)c(N2CCOCC2)n1 | i | i | i | i | i | i | nt
Nc1ccc(S(=O)(=O)c2cc(O)c3ccccc3c2O)cc1 | nt | nt | nt | i | 55 | nt | i
